Measurements published in ChEMBL document CHEMBL1152796, “Azole antimicrobial pharmacophore-based tetrazoles: synthesis and biological evaluation as potential antimicrobial and anticonvulsant agents” (Bioorg Med Chem, 2009).
Values after ≈ are worked out from the molar mass of the structure shown. Active and inactive are the calls of the source. No cut-off for these calls is given here.

tested on: Aspergillus fumigatus; experiment: Antifungal activity against Aspergillus fumigatus isolate at 1 mg/mL after 7 days by agar diffusion method; format: functional; conditions: 168 h, read-out: Diameter of inhibition zone
How it was run: (§1)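 Agar disc diffusion: 5 mm sterile paper discs soaked in 1 mg/mL test solution in DMSO were placed on agar seeded with the organism, in triplicate, with a DMSO-only control. Bacterial plates were incubated at 37 °C for 24 h and fungal plates for 7 days. Read-out was the average inhibition-zone diameter in mm. Fungi were clinical isolates.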

| SMILES | zone of inhibition at 1000 µg/mL |
| --- | --- |
| Clc1ccc(C2Cn3nnnc3Cc3ccccc32)cc1 (centres undefined) | ≥ 14 mm |
| Sc1nnc(COC(Cn2nnnc2Cc2ccccc2)c2ccc(Cl)cc2)n1-c1ccc(Cl)cc1 (centres undefined) | ≥ 14 mm |
| Sc1nnc(COC(Cn2nnnc2Cc2ccccc2)c2ccc(Cl)cc2)n1-c1ccccc1 (centres undefined) | ≥ 14 mm |

tested on: Micrococcus luteus; experiment: Antibacterial activity against Micrococcus luteus ATCC 21881 at 1 mg/mL after 24 hrs by agar diffusion method; format: functional; conditions: ATCC 21881, 24 h, read-out: Diameter of inhibition zone; how it was run: as §1

| SMILES | zone of inhibition at 1000 µg/mL |
| --- | --- |
| Clc1ccc(C2Cn3nnnc3Cc3ccccc32)cc1 (centres undefined) | ≥ 14 mm |
| Sc1nnc(COC(Cn2nnnc2Cc2ccccc2)c2ccc(Cl)cc2)n1-c1ccc(Cl)cc1 (centres undefined) | ≥ 14 mm |
| Sc1nnc(COC(Cn2nnnc2Cc2ccccc2)c2ccc(Cl)cc2)n1-c1ccccc1 (centres undefined) | ≥ 14 mm |

tested on: Candida albicans; experiment: Antifungal activity against Candida albicans isolate after 72 hrs by twofold serial dilution method; format: functional; conditions: not given

| SMILES | MIC |
| --- | --- |
| Clc1ccc(C2Cn3nnnc3Cc3ccccc32)cc1 (centres undefined) | ≥ 200 µg/mL |
| Sc1nnc(COC(Cn2nnnc2Cc2ccccc2)c2ccc(Cl)cc2)n1-c1ccc(Cl)cc1 (centres undefined) | 25 µg/mL (≈ 46.4 µM) |
| Sc1nnc(COC(Cn2nnnc2Cc2ccccc2)c2ccc(Cl)cc2)n1-c1ccccc1 (centres undefined) | 50 µg/mL (≈ 99.2 µM) |

tested on: Klebsiella pneumoniae; experiment: Antibacterial activity against Klebsiella pneumoniae isolate at 1 mg/mL after 24 hrs by agar diffusion method; format: functional; conditions: read-out: Diameter of inhibition zone; how it was run: as §1

| SMILES | zone of inhibition at 1000 µg/mL |
| --- | --- |
| Clc1ccc(C2Cn3nnnc3Cc3ccccc32)cc1 (centres undefined) | ≥ 14 mm |
| Sc1nnc(COC(Cn2nnnc2Cc2ccccc2)c2ccc(Cl)cc2)n1-c1ccc(Cl)cc1 (centres undefined) | ≥ 14 mm |
| Sc1nnc(COC(Cn2nnnc2Cc2ccccc2)c2ccc(Cl)cc2)n1-c1ccccc1 (centres undefined) | ≥ 14 mm |

tested on: Aspergillus fumigatus; experiment: Antifungal activity against Aspergillus fumigatus isolate after 72 hrs by twofold serial dilution method; format: functional; conditions: not given

| SMILES | MIC |
| --- | --- |
| Clc1ccc(C2Cn3nnnc3Cc3ccccc32)cc1 (centres undefined) | 25 µg/mL (≈ 84.2 µM) |
| Sc1nnc(COC(Cn2nnnc2Cc2ccccc2)c2ccc(Cl)cc2)n1-c1ccc(Cl)cc1 (centres undefined) | ≥ 200 µg/mL |
| Sc1nnc(COC(Cn2nnnc2Cc2ccccc2)c2ccc(Cl)cc2)n1-c1ccccc1 (centres undefined) | ≥ 200 µg/mL |

tested on: Bacillus subtilis; experiment: Antibacterial activity against Bacillus subtilis NRRL B-14819 after 24 to 48 hrs by twofold serial dilution method; format: functional; conditions: not given
How it was run: (§2)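 Broth microdilution in Müller–Hinton broth. DMSO stocks at 800 were diluted twofold from 400 down to 6.25. Wells received 10^6 CFU/mL bacterial suspension and were incubated at 36 °C for 24–48 h, with controls. MIC was read per well. Duplicate assays; run only for compounds giving inhibition zones ≥14 mm.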

| SMILES | MIC |
| --- | --- |
| Clc1ccc(C2Cn3nnnc3Cc3ccccc32)cc1 (centres undefined) | ≥ 200 µg/mL |
| Sc1nnc(COC(Cn2nnnc2Cc2ccccc2)c2ccc(Cl)cc2)n1-c1ccc(Cl)cc1 (centres undefined) | 50 µg/mL (≈ 92.9 µM) |
| Sc1nnc(COC(Cn2nnnc2Cc2ccccc2)c2ccc(Cl)cc2)n1-c1ccccc1 (centres undefined) | 100 µg/mL (≈ 198 µM) |

tested on: Pseudomonas aeruginosa; experiment: Antibacterial activity against Pseudomonas aeruginosa ATCC 27853 after 24 to 48 hrs by twofold serial dilution method; format: functional; conditions: not given; how it was run: as §2

| SMILES | MIC |
| --- | --- |
| Clc1ccc(C2Cn3nnnc3Cc3ccccc32)cc1 (centres undefined) | ≥ 200 µg/mL |
| Sc1nnc(COC(Cn2nnnc2Cc2ccccc2)c2ccc(Cl)cc2)n1-c1ccc(Cl)cc1 (centres undefined) | ≥ 200 µg/mL |
| Sc1nnc(COC(Cn2nnnc2Cc2ccccc2)c2ccc(Cl)cc2)n1-c1ccccc1 (centres undefined) | ≥ 200 µg/mL |

tested on: Aspergillus niger; experiment: Antifungal activity against Aspergillus niger isolate after 72 hrs by twofold serial dilution method; format: functional, organism-based; conditions: not given

| SMILES | Activity |
| --- | --- |
| Clc1ccc(C2Cn3nnnc3Cc3ccccc32)cc1 (centres undefined) | inactive |
| Sc1nnc(COC(Cn2nnnc2Cc2ccccc2)c2ccc(Cl)cc2)n1-c1ccc(Cl)cc1 (centres undefined) | inactive |
| Sc1nnc(COC(Cn2nnnc2Cc2ccccc2)c2ccc(Cl)cc2)n1-c1ccccc1 (centres undefined) | inactive |

tested on: Pseudomonas aeruginosa; experiment: Antibacterial activity against Pseudomonas aeruginosa ATCC 27853 at 1 mg/mL after 24 hrs by agar diffusion method; format: functional; conditions: ATCC 27853, 24 h, read-out: Diameter of inhibition zone; how it was run: as §1

| SMILES | zone of inhibition at 1000 µg/mL |
| --- | --- |
| Clc1ccc(C2Cn3nnnc3Cc3ccccc32)cc1 (centres undefined) | ≥ 14 mm |
| Sc1nnc(COC(Cn2nnnc2Cc2ccccc2)c2ccc(Cl)cc2)n1-c1ccc(Cl)cc1 (centres undefined) | ≥ 14 mm |
| Sc1nnc(COC(Cn2nnnc2Cc2ccccc2)c2ccc(Cl)cc2)n1-c1ccccc1 (centres undefined) | ≥ 14 mm |

tested on: Staphylococcus aureus; experiment: Antibacterial activity against Staphylococcus aureus ATCC 6538 at 1 mg/mL after 24 hrs by agar diffusion method; format: functional; conditions: ATCC 6538, 24 h, read-out: Diameter of inhibition zone; how it was run: as §1

| SMILES | zone of inhibition at 1000 µg/mL |
| --- | --- |
| Clc1ccc(C2Cn3nnnc3Cc3ccccc32)cc1 (centres undefined) | ≥ 14 mm |
| Sc1nnc(COC(Cn2nnnc2Cc2ccccc2)c2ccc(Cl)cc2)n1-c1ccc(Cl)cc1 (centres undefined) | ≥ 14 mm |
| Sc1nnc(COC(Cn2nnnc2Cc2ccccc2)c2ccc(Cl)cc2)n1-c1ccccc1 (centres undefined) | ≥ 14 mm |

tested on: Pichia kudriavzevii; experiment: Antifungal activity against Candida krusei isolate after 72 hrs by twofold serial dilution method; format: functional, organism-based; conditions: not given

| SMILES | Activity |
| --- | --- |
| Clc1ccc(C2Cn3nnnc3Cc3ccccc32)cc1 (centres undefined) | inactive |
| Sc1nnc(COC(Cn2nnnc2Cc2ccccc2)c2ccc(Cl)cc2)n1-c1ccc(Cl)cc1 (centres undefined) | inactive |
| Sc1nnc(COC(Cn2nnnc2Cc2ccccc2)c2ccc(Cl)cc2)n1-c1ccccc1 (centres undefined) | inactive |

tested on: Escherichia coli; experiment: Antibacterial activity against Escherichia coli ATCC 25922 after 24 to 48 hrs by twofold serial dilution method; format: functional; conditions: not given; how it was run: as §2

| SMILES | MIC |
| --- | --- |
| Clc1ccc(C2Cn3nnnc3Cc3ccccc32)cc1 (centres undefined) | 50 µg/mL (≈ 168 µM) |
| Sc1nnc(COC(Cn2nnnc2Cc2ccccc2)c2ccc(Cl)cc2)n1-c1ccc(Cl)cc1 (centres undefined) | 50 µg/mL (≈ 92.9 µM) |
| Sc1nnc(COC(Cn2nnnc2Cc2ccccc2)c2ccc(Cl)cc2)n1-c1ccccc1 (centres undefined) | 100 µg/mL (≈ 198 µM) |

tested on: Bacillus subtilis; experiment: Antibacterial activity against Bacillus subtilis NRRL B-14819 at 1 mg/mL after 24 hrs by agar diffusion method; format: functional; conditions: read-out: Diameter of inhibition zone; how it was run: as §1

| SMILES | zone of inhibition at 1000 µg/mL |
| --- | --- |
| Clc1ccc(C2Cn3nnnc3Cc3ccccc32)cc1 (centres undefined) | ≥ 14 mm |
| Sc1nnc(COC(Cn2nnnc2Cc2ccccc2)c2ccc(Cl)cc2)n1-c1ccc(Cl)cc1 (centres undefined) | ≥ 14 mm |
| Sc1nnc(COC(Cn2nnnc2Cc2ccccc2)c2ccc(Cl)cc2)n1-c1ccccc1 (centres undefined) | ≥ 14 mm |

tested on: Trichophyton rubrum; experiment: Antifungal activity against Trichophyton rubrum isolate after 72 hrs by twofold serial dilution method; format: functional, organism-based; conditions: not given

| SMILES | Activity |
| --- | --- |
| Clc1ccc(C2Cn3nnnc3Cc3ccccc32)cc1 (centres undefined) | inactive |
| Sc1nnc(COC(Cn2nnnc2Cc2ccccc2)c2ccc(Cl)cc2)n1-c1ccc(Cl)cc1 (centres undefined) | inactive |
| Sc1nnc(COC(Cn2nnnc2Cc2ccccc2)c2ccc(Cl)cc2)n1-c1ccccc1 (centres undefined) | inactive |

tested on: Micrococcus luteus; experiment: Antibacterial activity against Micrococcus luteus ATCC 21881 after 24 to 48 hrs by twofold serial dilution method; format: functional; conditions: not given; how it was run: as §2

| SMILES | MIC |
| --- | --- |
| Clc1ccc(C2Cn3nnnc3Cc3ccccc32)cc1 (centres undefined) | ≥ 200 µg/mL |
| Sc1nnc(COC(Cn2nnnc2Cc2ccccc2)c2ccc(Cl)cc2)n1-c1ccc(Cl)cc1 (centres undefined) | 100 µg/mL (≈ 186 µM) |
| Sc1nnc(COC(Cn2nnnc2Cc2ccccc2)c2ccc(Cl)cc2)n1-c1ccccc1 (centres undefined) | ≥ 200 µg/mL |

tested on: Staphylococcus aureus; experiment: Antibacterial activity against Staphylococcus aureus ATCC 6538 after 24 to 48 hrs by twofold serial dilution method; format: functional; conditions: not given; how it was run: as §2

| SMILES | MIC |
| --- | --- |
| Clc1ccc(C2Cn3nnnc3Cc3ccccc32)cc1 (centres undefined) | 50 µg/mL (≈ 168 µM) |
| Sc1nnc(COC(Cn2nnnc2Cc2ccccc2)c2ccc(Cl)cc2)n1-c1ccc(Cl)cc1 (centres undefined) | 25 µg/mL (≈ 46.4 µM) |
| Sc1nnc(COC(Cn2nnnc2Cc2ccccc2)c2ccc(Cl)cc2)n1-c1ccccc1 (centres undefined) | 50 µg/mL (≈ 99.2 µM) |

tested on: Mus musculus; experiment: Anticonvulsant activity in Wister albino mouse assessed as protection against subcutaneous metrazole-induced seizures at 100 mg/kg, ip administered 30 mins before metrazole challenge measured after 30 mins; format: functional; conditions: route intraperitoneal
How it was run: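 Wistar albino mice, either sex, 25–30 g, 3 months old, in groups of six. Compounds in DMSO were given ip at 30, 100 or 300 mg/kg; vehicle-only controls. After 30 min, metrazole 100 mg/kg in DMSO was injected sc at the posterior midline. Protection meant absence of any clonic spasm lasting ≥5 s; scored as protected/tested.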

| SMILES | Activity |
| --- | --- |
| Clc1ccc(C2Cn3nnnc3Cc3ccccc32)cc1 (centres undefined) | 0% |
| Sc1nnc(COC(Cn2nnnc2Cc2ccccc2)c2ccc(Cl)cc2)n1-c1ccccc1 (centres undefined) | 0% |

tested on: Candida albicans; experiment: Antifungal activity against Candida albicans isolate at 1 mg/mL after 7 days by twofold serial dilution method; format: functional; conditions: 168 h, read-out: Diameter of inhibition zone

| SMILES | zone of inhibition at 1000 µg/mL |
| --- | --- |
| Clc1ccc(C2Cn3nnnc3Cc3ccccc32)cc1 (centres undefined) | ≥ 14 mm |
| Sc1nnc(COC(Cn2nnnc2Cc2ccccc2)c2ccc(Cl)cc2)n1-c1ccc(Cl)cc1 (centres undefined) | ≥ 14 mm |
| Sc1nnc(COC(Cn2nnnc2Cc2ccccc2)c2ccc(Cl)cc2)n1-c1ccccc1 (centres undefined) | ≥ 14 mm |

tested on: Mus musculus; experiment: Anticonvulsant activity in Wister albino mouse assessed as protection against maximal electroshock-induced seizures at 100 mg/kg, ip administered 30 mins before metrazole challenge measured after 30 mins; format: functional; conditions: route intraperitoneal

| SMILES | Activity |
| --- | --- |
| Clc1ccc(C2Cn3nnnc3Cc3ccccc32)cc1 (centres undefined) | 33% |
| Sc1nnc(COC(Cn2nnnc2Cc2ccccc2)c2ccc(Cl)cc2)n1-c1ccccc1 (centres undefined) | 33% |

tested on: Candida tropicalis; experiment: Antifungal activity against Candida tropicalis isolate after 72 hrs by twofold serial dilution method; format: functional, organism-based; conditions: not given

| SMILES | Activity |
| --- | --- |
| Clc1ccc(C2Cn3nnnc3Cc3ccccc32)cc1 (centres undefined) | inactive |
| Sc1nnc(COC(Cn2nnnc2Cc2ccccc2)c2ccc(Cl)cc2)n1-c1ccc(Cl)cc1 (centres undefined) | inactive |
| Sc1nnc(COC(Cn2nnnc2Cc2ccccc2)c2ccc(Cl)cc2)n1-c1ccccc1 (centres undefined) | inactive |

tested on: Escherichia coli; experiment: Antibacterial activity against Escherichia coli ATCC 25922 at 1 mg/mL after 24 hrs by agar diffusion method; format: functional; conditions: ATCC 25922, 24 h, read-out: Diameter of inhibition zone; how it was run: as §1

| SMILES | zone of inhibition at 1000 µg/mL |
| --- | --- |
| Clc1ccc(C2Cn3nnnc3Cc3ccccc32)cc1 (centres undefined) | ≥ 14 mm |
| Sc1nnc(COC(Cn2nnnc2Cc2ccccc2)c2ccc(Cl)cc2)n1-c1ccc(Cl)cc1 (centres undefined) | ≥ 14 mm |
| Sc1nnc(COC(Cn2nnnc2Cc2ccccc2)c2ccc(Cl)cc2)n1-c1ccccc1 (centres undefined) | ≥ 14 mm |

tested on: Klebsiella pneumoniae; experiment: Antibacterial activity against Klebsiella pneumoniae isolate after 24 to 48 hrs by twofold serial dilution method; format: functional; conditions: not given; how it was run: as §2

| SMILES | MIC |
| --- | --- |
| Clc1ccc(C2Cn3nnnc3Cc3ccccc32)cc1 (centres undefined) | ≥ 200 µg/mL |
| Sc1nnc(COC(Cn2nnnc2Cc2ccccc2)c2ccc(Cl)cc2)n1-c1ccc(Cl)cc1 (centres undefined) | ≥ 200 µg/mL |
| Sc1nnc(COC(Cn2nnnc2Cc2ccccc2)c2ccc(Cl)cc2)n1-c1ccccc1 (centres undefined) | ≥ 200 µg/mL |
